Experimental data of several laboratories.
Protocols differ between the studies behind these lines.
UGT2B7: UDP-glucuronosyltransferase 2B7 (UGT2B7, Homo sapiens, UniProt P16662)

For `CC(=C/C=C/C(C)=C/C(=O)O)/C=C1\CCCc2ccccc21`, the Tmax was 2.88 h (human, plasma; oral, 20 mg, single dose, fasted, healthy volunteers).
The Tmax of `CN(C)CCc1c[nH]c2ccccc12` is reported as 0.16 h (human, plasma; intravenous, 9 mg, healthy volunteers, infusion).
With `CSCC[C@H](NC(=O)COCCOCCNC(=O)COCCOCCNC(=O)CC[C@H](NC(=O)CCCCCCCCCCCCCCCCC(=O)O)C(=O)O)C(=O)N[C@H]1CSSC[C@@H](C(=O)NCC(=O)N[C@@H](CO)C(=O)NCC(=O)N[C@@H](CO)C(=O)N[C@@H](CC(=O)O)C(=O)N[C@@H](Cc2ccc(O)cc2)C(=O)N[C@@H](CCCCN)C(=O)N[C@@H](CC(=O)O)C(=O)N[C@@H](CC(=O)O)C(=O)N[C@@H](CC(=O)O)C(=O)N[C@@H](CC(=O)O)C(=O)N[C@@H](CCCCN)C(N)=O)NC(=O)[C@H](Cc2ccccc2)NC(=O)[C@@H]2CCCN2C(=O)[C@H](Cc2c[nH]c3ccccc23)NC(=O)[C@H](CC(C)C)NC(=O)[C@H](CCSC)NC(=O)[C@H](Cc2c[nH]cn2)NC(=O)[C@H](Cc2ccccc2)NC(=O)[C@H](Cc2c[nH]cn2)NC(=O)[C@H]([C@@H](C)O)NC(=O)[C@H](Cc2ccccc2)NC1=O` the MRT was 13.7 h (male Sprague-Dawley rat, plasma; intravenous).
`C=C1CCC2C(C)(CO)C(=O)CCC2(C)C1C=CC1=CCOC1=O` (centres unmarked) has a Ki of 13.7 µM (UGT2B7; enzyme activity, inhibitor).
For `Cc1ncc2n1-c1ccc(Cl)cc1C(c1ccccc1F)=NC2`, the Tmax was 0.67 h (human, plasma; oral, 2 mg, single dose).
For `COc1ccc(C[C@@H]2NC(=O)[C@H]([C@@H](C)O)NC(=O)[C@@H]3[C@@H]4CCN3C(=O)[C@@H]3Cc5cn(c6ccc(F)cc56)CCCCCCN(Cc5ccc(cc5)CCNC(=O)[C@]5(C)CCCN5C2=O)C(=O)CCC(=O)N[C@@H](C)C(=O)N[C@H](CNC(=O)CCCCC[N+](C)(C)C)C(=O)N[C@@H](Cc2cccc(c2)CNC(=O)CO4)C(=O)N3)cc1`, the Tmax was 14.5 h (human, plasma; oral, 200 mg, single dose).
With `CC(Cc1ccccc1)NCCn1cnc2c1c(=O)n(C)c(=O)n2C` (centres unmarked) the inhibition was -4% (Voltage-gated inwardly rectifying potassium channel KCNH2 (KCNH2, Homo sapiens, UniProt Q12809); ligand displacement, radioligand; 10 µM).
With `O=C1[O][Pt]2([NH][C@@H]3CCCC[C@H]3[NH]2)[O]C1=O` (relative stereo) the MRT was 19.7 h (cynomolgus monkey, plasma; oral, 10 mg/kg).
`C[C@@H](c1ccc2nccn2c1)n1nnc2ncc(-c3cnn(C)c3)nc21` has a Tmax of 4 h (human, plasma; oral, 600 mg).
For `O=C(O)c1cn(Cc2ccc(F)cc2)c2ccccc12`, the Km was 61.5 µM (UGT2B7; enzyme activity, substrate).
`C=C1CC[C@@H]2[C@](C)(CO)[C@H](O)CC[C@@]2(C)[C@@H]1/C=C/C1=CCOC1=O` gave a Ki of 6.9 µM (UGT2B7; enzyme activity, inhibitor).
`Cl.Cl.O=C(CCN1CCCCC1)c1ccc(-c2ccc(C(=O)CCN3CCCCC3)cc2)cc1` gave an MRT(0-t) of 12.2 h (Sprague-Dawley rat, plasma; oral, 100 mg/kg).
For `Cc1ncc2n1-c1ccc(Cl)cc1C(c1ccccc1F)=NC2`, the Tmax was 0.0333 h (human, plasma; intravenous, 3 µg, single dose).
`N=C(N)NCCC[C@@H](NC(=O)[C@@H](N)Cc1ccccc1)C(=O)N[C@@H](Cc1ccccc1)C(=O)N[C@@H](CCCCN)C(N)=O` has a Tmax of 0.75 h (human, plasma; subcutaneous, 15 mg, patients).
